The target of experiment [1] is T1, Toll-like receptor 7 (Homo sapiens) (UniProt Q9NYK1).
T1 sequence (whole entry): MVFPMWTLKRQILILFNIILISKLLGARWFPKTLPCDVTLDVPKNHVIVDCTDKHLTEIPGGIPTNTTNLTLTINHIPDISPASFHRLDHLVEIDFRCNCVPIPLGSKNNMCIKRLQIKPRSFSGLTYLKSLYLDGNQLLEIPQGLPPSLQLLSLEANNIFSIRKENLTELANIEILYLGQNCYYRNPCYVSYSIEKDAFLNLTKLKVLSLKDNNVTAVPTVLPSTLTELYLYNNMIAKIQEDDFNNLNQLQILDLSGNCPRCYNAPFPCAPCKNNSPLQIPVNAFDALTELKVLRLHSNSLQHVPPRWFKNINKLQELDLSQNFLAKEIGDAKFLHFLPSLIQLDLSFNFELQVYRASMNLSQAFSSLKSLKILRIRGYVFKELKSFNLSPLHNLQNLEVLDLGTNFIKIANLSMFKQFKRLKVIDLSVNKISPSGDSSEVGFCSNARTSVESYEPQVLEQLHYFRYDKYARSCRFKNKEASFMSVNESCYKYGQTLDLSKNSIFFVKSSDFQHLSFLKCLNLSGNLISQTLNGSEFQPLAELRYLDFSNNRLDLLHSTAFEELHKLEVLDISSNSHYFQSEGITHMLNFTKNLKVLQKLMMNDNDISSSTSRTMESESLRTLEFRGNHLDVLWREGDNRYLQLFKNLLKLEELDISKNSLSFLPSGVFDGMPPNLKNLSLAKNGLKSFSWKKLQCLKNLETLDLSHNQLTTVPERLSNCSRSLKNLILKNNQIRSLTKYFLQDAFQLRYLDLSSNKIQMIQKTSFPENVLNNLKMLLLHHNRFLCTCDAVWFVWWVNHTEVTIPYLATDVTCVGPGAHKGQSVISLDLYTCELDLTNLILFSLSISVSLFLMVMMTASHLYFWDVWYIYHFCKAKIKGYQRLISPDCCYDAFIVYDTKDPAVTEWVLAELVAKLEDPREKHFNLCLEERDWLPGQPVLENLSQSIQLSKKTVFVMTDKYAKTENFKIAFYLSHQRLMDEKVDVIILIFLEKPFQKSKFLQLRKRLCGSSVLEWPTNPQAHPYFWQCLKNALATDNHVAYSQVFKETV
Description: Activation of human TLR7 expressed in HEK293XL assessed as fold induction of NF-kappaB activity at 50 ug/ml after 18 hrs by reporter gene assay relative to control. The gist of the method:
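HEK293 cells stably expressing human TLR7 or TLR8, transiently transfected with SEAP reporter plasmid; medium replaced, SIMRA compounds added, 18 h incubation. Supernatant SEAP measured by QuantiBlue; expressed as fold increase in NF-κB activity over PBS control. Tabulated data at 50 μg/mL, representative of three independent experiments.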

The species entered for the next experiment is Homo sapiens. Kind of experiment: Ratio of human TLR7 activity to human TLR8 activity. Summed up:
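TLR7/TLR8 ratio computed from fold NF-κB (SEAP reporter) activation in HEK293 cells stably expressing human TLR7 versus TLR8, compounds at 50 μg/mL, 18 h exposure; representative of three independent experiments.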

SMILES strings stand for the structures.

For the compound `Nc1ccn([C@@H]2O[C@H](COP(=O)(S)O[C@H]3[C@@H](O)[C@H](n4ccc(N)nc4=O)O[C@@H]3COP(=O)(S)O[C@H]3[C@@H](O)[C@H](n4cnc5c(N)ncnc54)O[C@@H]3COP(=O)(S)O[C@H]3[C@@H](O)[C@H](n4ccc5c(=O)[nH]c(N)nc54)O[C@@H]3COP(=O)(S)O[C@H]3[C@@H](O)[C@H](n4ccc(=O)[nH]c4=O)O[C@@H]3COP(=O)(S)O[C@H]3[C@@H](O)[C@H](n4ccc(=O)[nH]c4=O)O[C@@H]3COP(=O)(S)O[C@H]3[C@@H](O)[C@H](n4ccc(N)nc4=O)O[C@@H]3COP(=O)(S)O[C@H]3[C@@H](O)[C@H](n4cnc5c(N)ncnc54)O[C@@H]3CO)[C@@H](OP(=O)(S)OC[C@H]3O[C@@H](n4ccc(=O)[nH]c4=O)[C@H](O)[C@@H]3OP(=O)(S)OC[C@H]3O[C@@H](n4ccc(=O)[nH]c4=O)[C@H](O)[C@@H]3OP(=O)(S)OC[C@H]3O[C@@H](n4ccc(=O)[nH]c4=O)[C@H](O)[C@@H]3OP(=O)(S)OCC(O)COP(=O)(S)O[C@H]3[C@@H](O)[C@H](n4ccc(=O)[nH]c4=O)O[C@@H]3COP(=O)(S)O[C@H]3[C@@H](O)[C@H](n4ccc(=O)[nH]c4=O)O[C@@H]3COP(=O)(S)O[C@H]3[C@@H](O)[C@H](n4ccc(=O)[nH]c4=O)O[C@@H]3COP(=O)(S)O[C@H]3[C@@H](O)[C@H](n4ccc(N)nc4=O)O[C@@H]3COP(=O)(S)O[C@H]3[C@@H](O)[C@H](n4ccc(N)nc4=O)O[C@@H]3COP(=O)(S)O[C@H]3[C@@H](O)[C@H](n4cnc5c(N)ncnc54)O[C@@H]3COP(=O)(S)O[C@H]3[C@@H](O)[C@H](n4ccc5c(=O)[nH]c(N)nc54)O[C@@H]3COP(=O)(S)O[C@H]3[C@@H](O)[C@H](n4ccc(=O)[nH]c4=O)O[C@@H]3COP(=O)(S)O[C@H]3[C@@H](O)[C@H](n4ccc(=O)[nH]c4=O)O[C@@H]3COP(=O)(S)O[C@H]3[C@@H](O)[C@H](n4ccc(N)nc4=O)O[C@@H]3COP(=O)(S)O[C@H]3[C@@H](O)[C@H](n4cnc5c(N)ncnc54)O[C@@H]3CO)[C@H]2O)c(=O)n1` (some centres undefined), the fold change (FC) in experiment [1] stood at 23.3. In addition, the Ratio in the experiment filed under Homo sapiens stood at 12.9.

In the case of `Nc1ccn([C@@H]2O[C@H](CO)[C@@H](OP(=O)(S)OC[C@H]3O[C@@H](n4ccc(=O)[nH]c4=O)[C@H](O)[C@@H]3OP(=O)(S)OC[C@H]3O[C@@H](n4ccc5c(=O)[nH]c(N)nc54)[C@H](O)[C@@H]3OP(=O)(S)OC[C@H]3O[C@@H](n4cnc5c(N)ncnc54)[C@H](O)[C@@H]3OP(=O)(S)OC[C@H]3O[C@@H](n4ccc5c(=O)[nH]c(N)nc54)[C@H](O)[C@@H]3OP(=O)(S)OC[C@H]3O[C@@H](n4cnc5c(N)ncnc54)[C@H](O)[C@@H]3OP(=O)(S)OC[C@H]3O[C@@H](n4cnc5c(N)ncnc54)[C@H](O)[C@@H]3OP(=O)(S)OC[C@H]3O[C@@H](n4ccc5c(=O)[nH]c(N)nc54)[C@H](O)[C@@H]3OP(=O)(S)OC[C@H]3O[C@@H](n4ccc(N)nc4=O)[C@H](O)[C@@H]3OP(=O)(S)OC[C@H]3O[C@@H](n4ccc(=O)[nH]c4=O)[C@H](O)[C@@H]3OP(=O)(S)OC[C@H]3O[C@@H](n4ccc(=O)[nH]c4=O)[C@H](O)[C@@H]3OP(=O)(S)OCC(O)COP(=O)(S)O[C@H]3[C@@H](O)[C@H](n4ccc(=O)[nH]c4=O)O[C@@H]3COP(=O)(S)O[C@H]3[C@@H](O)[C@H](n4ccc(=O)[nH]c4=O)O[C@@H]3COP(=O)(S)O[C@H]3[C@@H](O)[C@H](n4ccc(N)nc4=O)O[C@@H]3COP(=O)(S)O[C@H]3[C@@H](O)[C@H](n4ccc5c(=O)[nH]c(N)nc54)O[C@@H]3COP(=O)(S)O[C@H]3[C@@H](O)[C@H](n4cnc5c(N)ncnc54)O[C@@H]3COP(=O)(S)O[C@H]3[C@@H](O)[C@H](n4cnc5c(N)ncnc54)O[C@@H]3COP(=O)(S)O[C@H]3[C@@H](O)[C@H](n4ccc5c(=O)[nH]c(N)nc54)O[C@@H]3COP(=O)(S)O[C@H]3[C@@H](O)[C@H](n4cnc5c(N)ncnc54)O[C@@H]3COP(=O)(S)O[C@H]3[C@@H](O)[C@H](n4ccc5c(=O)[nH]c(N)nc54)O[C@@H]3COP(=O)(S)O[C@H]3[C@@H](O)[C@H](n4ccc(=O)[nH]c4=O)O[C@@H]3COP(=O)(S)O[C@H]3[C@@H](O)[C@H](n4ccc(N)nc4=O)O[C@@H]3CO)[C@H]2O)c(=O)n1` (some centres undefined), the fold change (FC) in experiment [1] came to 27.6. In addition, the Ratio in the experiment listed under Homo sapiens was 69.

Source of the values: ChEMBL document CHEMBL1154352, “Toll-like receptor 7 selective synthetic oligoribonucleotide agonists: synthesis and structure-activity relationship studies” (J Med Chem, 2009).
